Measured values of several laboratories.
Target: Serine/threonine-protein kinase Nek6 (NEK6, Homo sapiens, UniProt Q9HC98)
Effect on: enzyme activity
Action: inhibitor

method	tested at	remaining activity	SMILES
–	10 µM	87%	Oc1cccc(-c2nc(N3CCOCC3)c3oc4ncccc4c3n2)c1
–	0.5 µM	96.1%	Cc1ccc(Nc2nccc(N(C)c3ccc4c(C)n(C)nc4c3)n2)cc1S(N)(=O)=O
–	10 µM	96%	CCCOc1ccc(OC)c(F)c1C(=O)c1ccc(C(=O)N[C@@H]2CNC[C@H]2NC(=O)c2ccc3[nH]ncc3c2)cc1
radiometric	10 µM	96%	COc1cc(Nc2cnc(C#N)c(O[C@H](C)CN(C)C)n2)ncc1-c1cnn(C)c1
–	10 µM	95%	Cn1c(=O)n(-c2ccc(C(C)(C)C#N)cc2)c2c3cc(-c4cnc5ccccc5c4)ccc3ncc21
–	1 µM	126%	Cc1[nH]c(/C=C2\C(=O)Nc3ccc(F)cc32)c(C)c1C(=O)N[C@H]1CCN(C(=O)N(C)C)C1
–	10 µM	93%	CCN(CC)c1ccc(C2=NNC(=O)CC2C)cc1[N+](=O)[O-] (stereo not drawn)
–	10 µM	100%	CC(C)(C)C(=O)c1sc(NC2CCCCC2)nc1N
radiometric	1 µM	99%	CC(C)(C)c1nc(-c2cccc(NS(=O)(=O)c3c(F)cccc3F)c2F)c(-c2ccnc(N)n2)s1
–	5 µM	86.8%	O=C(Nc1cnn(-c2csc(C(=O)NC3COC3)c2)c1)Nc1c(F)cccc1Cl
–	23.5 nM	100%	Cc1ccc(C(=O)Nc2ccc(CN3CCN(C)CC3)c(C(F)(F)F)c2)cc1C#Cc1cnc2cccnn12
–	0.1 µM	99%	CCN(CC)CCNC(=O)c1c(C)[nH]c(/C=C2\C(=O)Nc3ccc(F)cc32)c1C
